Positions of bridges follow the written chain, without caps; N, C: chain ends. Non-standard residues stand in square brackets, D forms with d. Residues, ends and D or L forms follow the SMILES beside them. sY = N[C@@H](Cc1ccc(OS(=O)(=O)O)cc1)C(=O)O
Key:
[1] = Displacement of [3H]-epibatidine from Aplysia californica Acetylcholine-binding protein measured after 1 hr by liquid scintillation counter
Procedure, shortened: (§1)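 Recombinant AChBP expressed in E. coli (IPTG induction, 16 °C), coated onto wells at 1 ng μL−1. Incubated 1 h at 4 °C with [3H]-epibatidine (1 nM final) and increasing peptide in PBS with 0.05% BSA. Unbound ligand washed off; bound radioactivity counted by liquid scintillation. One-site competition fit gives Ki. Triplicate, three independent experiments; pKi as mean with 95% CI.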

[2] = biological target: Acetylcholine-binding protein (Lymnaea stagnalis, UniProt P58154); assay: Displacement of [3H]-epibatidine from Lymnaea stagnalis Acetylcholine-binding protein measured after 1 hr by liquid scintillation counter; procedure, shortened: as §1
Sequence of Acetylcholine-binding protein (P58154 whole entry): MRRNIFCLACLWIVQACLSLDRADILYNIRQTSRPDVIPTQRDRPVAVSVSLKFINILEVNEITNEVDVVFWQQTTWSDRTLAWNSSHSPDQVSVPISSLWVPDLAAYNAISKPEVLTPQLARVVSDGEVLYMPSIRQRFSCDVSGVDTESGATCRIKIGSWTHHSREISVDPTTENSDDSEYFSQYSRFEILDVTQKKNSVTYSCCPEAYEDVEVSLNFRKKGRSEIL

[3] = biological target: Neuronal acetylcholine receptor; alpha3/beta4 (Homo sapiens, UniProt P30926+P32297); assay: Antagonist activity at human alpha3beta4 nAChR in SH-SY5Y cells assessed as inhibition of calcium flux by FLIPR assay; assay type: cell-based
Sequence of Neuronal acetylcholine receptor; alpha3/beta4 (P30926 whole entry): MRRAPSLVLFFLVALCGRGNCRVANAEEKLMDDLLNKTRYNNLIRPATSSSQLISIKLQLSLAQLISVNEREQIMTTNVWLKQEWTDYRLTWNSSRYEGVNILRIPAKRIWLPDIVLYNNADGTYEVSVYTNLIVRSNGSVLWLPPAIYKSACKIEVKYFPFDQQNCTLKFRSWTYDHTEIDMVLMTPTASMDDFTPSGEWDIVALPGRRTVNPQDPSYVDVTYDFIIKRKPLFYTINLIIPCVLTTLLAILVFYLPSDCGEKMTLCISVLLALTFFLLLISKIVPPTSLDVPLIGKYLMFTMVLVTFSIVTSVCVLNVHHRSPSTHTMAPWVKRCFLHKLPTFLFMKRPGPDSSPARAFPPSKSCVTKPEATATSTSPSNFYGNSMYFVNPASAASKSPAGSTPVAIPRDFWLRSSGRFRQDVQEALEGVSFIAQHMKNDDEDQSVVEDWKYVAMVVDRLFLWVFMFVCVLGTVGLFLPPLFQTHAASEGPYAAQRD
Sequence of Neuronal acetylcholine receptor; alpha3/beta4 (P32297 whole entry): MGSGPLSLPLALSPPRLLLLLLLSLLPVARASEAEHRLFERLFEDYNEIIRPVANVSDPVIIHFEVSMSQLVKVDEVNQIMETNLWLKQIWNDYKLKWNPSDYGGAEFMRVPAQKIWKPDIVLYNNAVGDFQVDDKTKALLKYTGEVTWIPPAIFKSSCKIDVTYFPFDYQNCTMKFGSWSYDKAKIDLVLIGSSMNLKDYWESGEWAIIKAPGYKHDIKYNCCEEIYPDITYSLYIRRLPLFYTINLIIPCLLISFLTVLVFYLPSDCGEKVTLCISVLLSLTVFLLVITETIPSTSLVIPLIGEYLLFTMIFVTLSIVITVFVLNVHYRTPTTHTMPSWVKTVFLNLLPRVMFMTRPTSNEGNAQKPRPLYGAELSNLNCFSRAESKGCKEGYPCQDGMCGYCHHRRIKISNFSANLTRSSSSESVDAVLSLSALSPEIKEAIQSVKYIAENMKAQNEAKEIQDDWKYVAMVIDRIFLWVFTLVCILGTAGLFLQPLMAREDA
Procedure, shortened: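 SH-SY5Y cells (endogenous α3β4), grown in RPMI with 15% FBS, plated 100 000/well and cultured 48 h. Loaded with calcium 4 dye for 30 min at 37 °C. Peptides in PSS (pH 7.4) added 10 min before nicotine 30 μM. Fluorescence read at 470–495 nm excitation, 515–575 nm emission, every 1 s. Normalised to maximal nicotine response; four-parameter Hill fit; pIC50. Triplicate, three independent experiments.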

In the case of `CSCC[C@@H]1NC(=O)[C@H](CC(N)=O)NC(=O)[C@@H]2CSSC[C@H](NC(=O)CN)C(=O)N[C@@H](CSSC[C@@H](C(N)=O)NC(=O)[C@H](Cc3ccc(O)cc3)NC(=O)[C@H](CC(=O)O)NC(=O)[C@@H]3CCCN3C(=O)[C@H](CC(N)=O)NC(=O)[C@H](CC(N)=O)NC1=O)C(=O)N[C@@H](CO)C(=O)N[C@@H](CC(=O)O)C(=O)N1CCC[C@H]1C(=O)N[C@@H](CCCNC(=N)N)C(=O)N2` (H-GCCSDPRCNMNNPDYC-NH2; disulfide 2-8, 3-16), the pKi [1] is reported as 7.57, the Ki [2] is reported as > 100 µM and the IC50 [3] is reported as 347 nM.
With `CSCC[C@@H]1NC(=O)[C@H](CC(N)=O)NC(=O)[C@@H]2CSSC[C@H](NC(=O)CN)C(=O)N[C@@H](CSSC[C@@H](C(N)=O)NC(=O)[C@H](Cc3ccc(OS(=O)(=O)O)cc3)NC(=O)[C@H](CC(=O)O)NC(=O)[C@@H]3CCCN3C(=O)[C@H](CC(N)=O)NC(=O)[C@H](CC(N)=O)NC1=O)C(=O)N[C@@H](CO)C(=O)N[C@@H](CC(=O)O)C(=O)N1CCC[C@H]1C(=O)N[C@@H](CCCNC(=N)N)C(=O)N2` (H-GCCSDPRCNMNNPD[sY]C-NH2; disulfide 2-8, 3-16) the pKi [1] was 8.38, the Ki [2] was > 100 µM and the IC50 [3] was 64.6 nM.
With `C[C@@H]1NC(=O)[C@H](C)NC(=O)[C@@H]2CSSC[C@H](NC(=O)CNC(=O)CN)C(=O)N[C@@H](CSSC[C@@H](C(=O)O)NC(=O)[C@H](Cc3ccc(O)cc3)NC(=O)[C@H](CC(=O)O)NC(=O)[C@H](CCC(N)=O)NC(=O)[C@H](CC(N)=O)NC(=O)[C@H](CC(N)=O)NC1=O)C(=O)N[C@@H](CO)C(=O)N[C@@H](Cc1cnc[nH]1)C(=O)N1CCC[C@H]1C(=O)N[C@@H](C)C(=O)N2` the pKi [1] was 8 and the Ki [2] was > 100 µM.
For `CSCC[C@@H]1NC(=O)[C@H](CC(N)=O)NC(=O)[C@@H]2CSSC[C@H](NC(=O)CN)C(=O)N[C@@H](CSSC[C@@H](C(=O)O)NC(=O)[C@H](Cc3ccc(O)cc3)NC(=O)[C@H](CC(=O)O)NC(=O)[C@@H]3CCCN3C(=O)[C@H](CC(N)=O)NC(=O)[C@H](CC(N)=O)NC1=O)C(=O)N[C@@H](CO)C(=O)N[C@@H](CC(=O)O)C(=O)N1CCC[C@H]1C(=O)N[C@@H](CCCNC(=N)N)C(=O)N2` (H-GCCSDPRCNMNNPDYC-OH; disulfide 2-8, 3-16), the pKi [1] was 6, the Ki [2] was > 100 µM and the IC50 [3] was 1350 nM.
With `C[C@@H]1NC(=O)[C@H](C)NC(=O)[C@@H]2CSSC[C@H](NC(=O)CNC(=O)CN)C(=O)N[C@@H](CSSC[C@@H](C(N)=O)NC(=O)[C@H](Cc3ccc(O)cc3)NC(=O)[C@H](CC(=O)O)NC(=O)[C@H](CCC(N)=O)NC(=O)[C@H](CC(N)=O)NC(=O)[C@H](CC(N)=O)NC1=O)C(=O)N[C@@H](CO)C(=O)N[C@@H](Cc1cnc[nH]1)C(=O)N1CCC[C@H]1C(=O)N[C@@H](C)C(=O)N2` the pKi [1] was 8.96 and the Ki [2] was 24.5 µM.
In the case of `CSCC[C@@H]1NC(=O)[C@H](CC(N)=O)NC(=O)[C@@H]2CSSC[C@H](NC(=O)CN)C(=O)N[C@@H](CSSC[C@@H](C(=O)O)NC(=O)[C@H](Cc3ccc(OS(=O)(=O)O)cc3)NC(=O)[C@H](CC(=O)O)NC(=O)[C@@H]3CCCN3C(=O)[C@H](CC(N)=O)NC(=O)[C@H](CC(N)=O)NC1=O)C(=O)N[C@@H](CO)C(=O)N[C@@H](CC(=O)O)C(=O)N1CCC[C@H]1C(=O)N[C@@H](CCCNC(=N)N)C(=O)N2` (H-GCCSDPRCNMNNPD[sY]C-OH; disulfide 2-8, 3-16), the pKi [1] is reported as 6.5, the Ki [2] is reported as > 100 µM and the IC50 [3] is reported as 501 nM.
With `C[C@@H]1NC(=O)[C@H](C)NC(=O)[C@@H]2CSSC[C@H](NC(=O)CNC(=O)CN)C(=O)N[C@@H](CSSC[C@@H](C(N)=O)NC(=O)[C@H](Cc3ccc(OS(=O)(=O)O)cc3)NC(=O)[C@H](CC(=O)O)NC(=O)[C@H](CCC(N)=O)NC(=O)[C@H](CC(N)=O)NC(=O)[C@H](CC(N)=O)NC1=O)C(=O)N[C@@H](CO)C(=O)N[C@@H](Cc1cnc[nH]1)C(=O)N1CCC[C@H]1C(=O)N[C@@H](C)C(=O)N2` the pKi [1] was 9.4 and the Ki [2] was 5.37 µM.
In the case of `C[C@@H]1NC(=O)[C@H](C)NC(=O)[C@@H]2CSSC[C@H](NC(=O)CNC(=O)CN)C(=O)N[C@@H](CSSC[C@@H](C(=O)O)NC(=O)[C@H](Cc3ccc(OS(=O)(=O)O)cc3)NC(=O)[C@H](CC(=O)O)NC(=O)[C@H](CCC(N)=O)NC(=O)[C@H](CC(N)=O)NC(=O)[C@H](CC(N)=O)NC1=O)C(=O)N[C@@H](CO)C(=O)N[C@@H](Cc1cnc[nH]1)C(=O)N1CCC[C@H]1C(=O)N[C@@H](C)C(=O)N2`, the pKi [1] is reported as 8.66 and the Ki [2] is reported as > 100 µM.
